V-ATPase pH: regulators of yeast V-ATPase proton pumping, primary screen, pHLuorin cytosolic pH fluorescence; S. cerevisiae; response, % at 10 µM; 350,000 tested, 0.37% active; in the data active = response mostly above about 7.3%, no sharp cut-off; inactive = mostly below about 5.4%; note: actives read high
Exocytosis inh: LAMP-1 surface exposure blockers, TALL-104 cells – cell-based, flow cytometry, MLPCN library, primary screen; 360,000 tested, 0.66% active; inhibition, % at 10 µM; TALL-104 LAMP-1 surface exposure; cells stimulated with thapsigargin and PMA;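 active = inhibition above about 55%, limit read from the data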
CendR NRP1 mod: modulators of CendR peptide binding to NRP-1, primary screen, biochemical, fluorescence polarization, uHTS | inhibition, % at 25 µM | AID 602438, 2012 | 360,000 tested, 0.85% active | Neuropilin-1 (Homo sapiens), O14786 | FAM-RPARPAR peptide binding to NRP-1;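 active = inhibition or corrected inhibition above about 18%, plus a signal ratio from 0.5 to 1.5, limit read from the data, passing the limit was not always enough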
ARFGAP1 inhibitor: inhibitors of rat ARFGAP1 GAP activity, primary screen, biochemical, fluorescence polarization, GDP tracer | Arfgap1-stimulated ARF1 GTP hydrolysis, GDP FP detection | ADP-ribosylation factor GTPase-activating protein 1 (Rattus norvegicus), Q62848 | 360,000 tested, 0.26% active | inhibition, % at 16.5 µM | AID 651572, 2012;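 active = inhibition above a per-plate limit, mean inhibition of low control wells plus 3 SD, cut at about 25% in these data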;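 note: 0% = DMSO wells with enzyme and 100% = wells lacking Arfgap1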
Target sequence (Q62848 1-136 limits assumed): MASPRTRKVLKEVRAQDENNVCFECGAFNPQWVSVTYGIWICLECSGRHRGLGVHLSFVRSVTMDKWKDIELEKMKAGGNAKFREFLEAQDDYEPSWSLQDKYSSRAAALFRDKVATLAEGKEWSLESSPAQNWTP
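Repeats: one replicate per compound; assay system: rat Arfgap1 catalytic domain, aa 1-136; times: enzyme reaction 120 min at 25 °C after 20 min preincubation; detection: FP of antibody-bound GDP Alexa 633 tracer, ex 620/em 688 nm; benchmarks: high control wells lacking Arfgap1, low control full reaction with DMSO; reagent: human ARF1(Δ1-17)-GTP substrate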
ASAP1 GAP inh: inhibitors of human ASAP1 ArfGAP activity, primary screen, biochemical, fluorescence polarization; Arf-GAP with SH3 domain, ANK repeat and PH domain-containing protein 1 (Homo sapiens), …; ASAP1-stimulated ARF1 GTP hydrolysis, GDP FP detection; inhibition, % at 16.5 µM; 360,000 tested, 0.19% active; AID 624377, 2012; in the data active = inhibition above about 25%;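 note: 0% = vehicle with enzyme and substrate and 100% = no enzyme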
Target sequence (Q9ULH1 325-724 limits assumed): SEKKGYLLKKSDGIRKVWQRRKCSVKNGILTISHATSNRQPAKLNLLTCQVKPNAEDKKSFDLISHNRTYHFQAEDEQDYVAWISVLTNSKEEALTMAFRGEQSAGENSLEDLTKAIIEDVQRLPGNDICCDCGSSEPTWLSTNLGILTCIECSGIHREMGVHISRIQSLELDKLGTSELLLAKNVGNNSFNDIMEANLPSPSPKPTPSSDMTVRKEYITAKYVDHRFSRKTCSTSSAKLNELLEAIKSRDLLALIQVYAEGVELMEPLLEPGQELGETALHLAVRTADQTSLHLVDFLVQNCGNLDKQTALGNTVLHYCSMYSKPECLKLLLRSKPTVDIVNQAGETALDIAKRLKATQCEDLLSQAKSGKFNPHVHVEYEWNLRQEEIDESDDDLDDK
VATPase regulator: yeast V-ATPase proton pumping modulators, confirmation, S. cerevisiae, pH-sensitive GFP, second cherry-pick; 980 tested, 2% active; AID 602197, 2012; S. cerevisiae pHLuorin cytosolic pH, V-ATPase proton transport; shares compounds with V-ATPase pH; response, % at 10 µM; in the data active = response above about 24%;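 note: plate controls were vehicle wells for no effect and positive control wells for full effect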
The depositor's hits bear a star; / = not tested or not shown; ! = not confirmed by another sample. Hits are enriched below; roughly 2.2% of the tested compounds scored in any of these assays.

SMILES | V-ATPase pH | Exocytosis inh | CendR NRP1 mod | ARFGAP1 inhibitor | ASAP1 GAP inh | VATPase regulator
CCn1c(COc2ccccc2OC)nnc1SCC(=O)NC1CCCC1 | 3 | -4 | 0 | -1 | -1 | /
O=C(O)c1ccc(-c2nnc(-c3ccc([N+](=O)[O-])cc3)o2)cc1 | 9.4* | -2 | 10 | 1 | -12 | 2
Cc1ccc(S(=O)(=O)N(CC(=O)N2CCOCC2)c2ccccc2F)cc1 | 2 | -5 | 10 | 3 | -14 | /
Cc1ccc(C)c(SCC(=O)NC2CCS(=O)(=O)C2)c1 (centres undefined) | 12* | -1 | -6 | -12 | -2 | -4
C[C@@H]1CN([C@@H](C)CO)C(=O)CCCn2cc(nn2)CO[C@H]1CN(C)C(=O)NC1CCCCC1 | / | / | / | 0 | -10 | /
O=C(Cn1c(CO)nc2ccccc21)NCCc1ccccc1 | 8.1* | -2 | 10 | 13 | 4 | 1
C#CCNC(=O)c1cc2cccnc2nc1N | / | / | / | 3 | -2 | /
N#C/C(=C(/O)COc1ccc(Br)cc1)c1nnc2n1CCCCC2 | 7.5* | 5 | 4 | 1 | -5 | -1
COc1ccc(CCNC(=O)CSc2nnc(-c3ccccc3)o2)cc1OC | 11* | 0 | 8 | 7 | -8 | 6
CCOc1ccccc1NC(=O)c1ccc2ccccc2c1 | 0 | -6 | 3 | 2 | 11 | /
Cc1cc(C(=O)OCC(=O)Nc2sc3c(c2C#N)CCC(C)C3)c2ccccc2n1 (centres undefined) | 13* | -1 | -18 | -15 | -2 | -3
O=C(O)c1ccc2c(c1)C(=O)N([C@H](Cc1cccc3ccccc13)C(=O)O)C2=O | / | 4 | -10 | 3 | 4 | /
CC(C)(C)S(=O)(=O)N1C[C@H]2CC(=O)C(CCO)=C2[C@@H]1CCO | / | / | / | 2 | -9 | /
O=C(Nc1ccccc1OC(=O)c1ccccc1)c1ccccc1 | 15* | -4 | -47 | 17 | 0 | 4
COc1ccccc1-c1cc(C(=O)Nc2sc3c(c2C#N)CCC(C)C3)c2ccccc2n1 (centres undefined) | 1 | -1 | 0 | 1 | 7 | /
O=S1(=O)N(Cc2ccccc2F)CCCN1Cc1c(F)cccc1Cl | 9.6* | 2 | -12 | -6 | -6 | 0
COc1cccc(C2C(C(=O)c3cc4ccccc4o3)=C(O)C(=O)N2CCN(C)C)c1OC (centres undefined) | 13* | 2 | 9 | -4 | -7 | 1
O=C(CCN1CCN(c2ccccc2F)CC1)c1ccc(Br)cc1 | 3 | 12 | 4 | / | / | /
Cc1nc(C)c(-c2ccc(SCc3ccccc3C)nn2)s1 | 10* | 10 | -10 | -8 | 14 | 2
Cc1ccc(NC(=O)C(C)N2CCN(C)CC2)cc1S(=O)(=O)N1CCOCC1 (centres undefined) | -1 | 4 | 14 | -2 | -5 | /
Cc1nc2c(-c3ccc(F)cc3)c(C)nn2c(C)c1CCC(=O)N1CCN(c2ccccc2)CC1 | 12* | 0 | 1 | -4 | 1 | 2
COc1cccc(N2C(=O)c3ccncc3C2=O)c1 | 12* | 1 | 7 | -7 | 11 | -1
CC(C)c1ccc(N(CC(=O)NC2CCCC2)C(=O)CCC(=O)Nc2ccccn2)cc1 | 15* | 4 | 2 | 1 | 10 | -1
COc1cc2ccccc2cc1C(=O)N/N=C/c1cccnc1 | 21* | 18 | -7 | 1 | -12 | 3
COCOCCn1cc(CN2CCS(=O)(=O)N(Cc3ccc(-c4ccc(OC)nc4)cc3)C(C)C2=O)nn1 (centres undefined) | 7.8* | 13 | -10 | 8 | 0 | -2
SMILES | V-ATPase pH | Exocytosis inh | CendR NRP1 mod | ARFGAP1 inhibitor | ASAP1 GAP inh | VATPase regulator
Cc1c(NC(=O)c2cccc(NC(=O)COc3ccccc3C#N)c2)c(=O)n(-c2ccccc2)n1C | 15* | 6 | 5 | -1 | 0 | 0
CC(C)(C(=O)N1CCC1(C)C(=O)NS(=O)(=O)c1ccc(Cl)s1)c1ccccc1 (centres undefined) | / | 3 | -4 | 2 | -3 | /
CCOC(=O)c1c(/N=C/c2cc(C)ccc2O)sc2c1CCN(C)C2 | -2 | -2 | -18 | -4 | 10 | /
CC(=O)Nc1ccc(C(=O)NNC(=O)c2csc(N3CCOCC3)n2)cc1 | -1 | 3 | 3 | -5 | -9 | /
Cc1ccc(/C(C#N)=C\c2ccc(N3CCOCC3)o2)cc1 | -2 | 78* | -247 | -9 | 10 | /
CCNC(=O)C1(C)CCCN(C(=O)c2cc(C)n(C(C)(C)C)n2)C1 (centres undefined) | / | 3 | 0 | 14 | -11 | /
COc1cccc2c1nc(C)c1cc(C)oc12 | 11* | -4 | 14 | 2 | -2 | -4
CCOC(=O)NC(Nc1ccc(S(N)(=O)=O)cc1)(C(=O)OCC)C(F)(F)F (centres undefined) | 13* | 2 | 4 | -4 | -19 | 2
CCOC(=O)/C(C#N)=C1\C(=O)N(Cc2ccccc2)c2ccccc21 | 10* | 9 | 4 | -4 | -16 | 6
O=C1OCCC1Sc1nnc(-c2ccccc2)o1 (centres undefined) | -1 | 0 | 6 | 8 | 3 | -3
S=c1[nH]nc(-c2ccccc2)n1Cc1ccccc1 | 3 | -3 | 4 | 12 | -5 | /
C#CCN(Cc1cccc(F)c1)C(=O)c1nnc2c3ccccc3n(S(=O)(=O)c3ccc(C)cc3)c2n1 | / | / | / | -8 | 13 | /
Fc1cccc(Cc2c(C3CCCCC3)nc3ccc(Br)cn23)c1 | / | -2 | -12 | -10 | -7 | /
N#Cc1c(-c2ccccc2)c(-c2ccccc2)n(Cc2ccco2)c1NC(=O)c1cccs1 | 9.7* | -1 | 7 | -13 | -15 | -6
COc1ccccc1-c1cnc(C(O)c2cc(Cl)cc(Cl)c2)[nH]1 (centres undefined) | / | -5 | -4 | 5 | 0 | /
O=C(/C=C/c1cccc(F)c1)Nc1cc(S(=O)(=O)N2CCOCC2)ccc1N1CCCC1 | 6.5* | 2 | -39 | 11 | -3 | 2
O=C(c1ccc([N+](=O)[O-])o1)N1CCN(c2nc3c(F)cc(F)cc3s2)CC1 | 31* | -2 | -1 | -1 | -3 | 40*
COc1cc2c(cc1OC)CN(CCC(C)c1ccc(Cl)cc1)CC2 (centres undefined) | 13* | 65* | 17 | 12 | 2 | 2
CC(=O)NCCSC(=O)c1ccc(F)cc1 | -2 | 0 | 12 | 2 | -3 | 0
